Data as given in ChEMBL document CHEMBL4390648, “Chemical synthesis, crystal structure, versatile evaluation of their biological activities and molecular simulations of novel pyrithiobac derivatives” (Eur J Med Chem, 2019).
In brackets after ≈: the same amount, converted by molar mass. Activity calls are given as the source filed them. The rule behind the calls is not given here.

Legend:
Arabidopsis thaliana [1] = assay: Inhibition of Arabidopsis thaliana AHAS catalytic subunit using pyruvate as substrate at 10 uM measured after 30 mins by colorimetric method relative to control
In short: (§1)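 Colorimetric assay in 50 mM potassium phosphate pH 7.0 with 50 mM pyruvate, 1 mM thiamine diphosphate, 10 mM MgCl2 and 10 μM FAD. Incubated 30 min at 37 °C for plant AHAS and 30 °C for fungal AHAS. Acetolactate formed was then quantified.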

Sclerotinia sclerotiorum = assay: Antifungal activity against Sclerotinia sclerotiorum assessed as reduction in growth at 50 mg/l by mycelium growth rate method relative to control; type: functional
In short: (§2)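 Mycelium growth rate method against S. sclerotiorum, P. capsici, P. piricola, R. cerealis, W. anthracnose and R. bakanae. Each compound tested at 50 mg/L, with chlorothalonil and PTB as controls. Relative inhibitory ratio (%) calculated from mycelial growth.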

Candida albicans [2] = assay: Inhibition of Candida albicans AHAS catalytic subunit at 100 uM using pyruvate as substrate measured after 30 mins by colorimetric method relative to control; in short: as §1
[3] = system: Botryosphaeria berengeriana; assay: Antifungal activity against Physalospora pyricola assessed as reduction in growth at 50 mg/l by mycelium growth rate method relative to control; type: functional; in short: as §2
[4] = system: Brassica rapa subsp. oleifera; assay: Herbicidal activity against Brassica campestris L assessed as inhibition of rape root growth at 10 mg/l root growth incubated for 48 hrs relative to control; type: functional
In short: (§3)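 Rape seeds soaked in distilled water for 4 h, then placed on filter paper wetted with inhibitor solution, 15 seeds per 6-cm dish. Germinated in the dark at 28 °C for 48 h. Mean length of 10 roots per plate measured.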

Colletotrichum = assay: Antifungal activity against Colletotrichum (W. anthracnose) assessed as reduction in growth at 50 mg/l by mycelium growth rate method relative to control; type: functional; in short: as §2
Candida albicans [5] = assay: Inhibition of Candida albicans AHAS catalytic subunit at 10 uM using pyruvate as substrate measured after 30 mins by colorimetric method relative to control; in short: as §1
Candida albicans [6] = assay: Antifungal activity against Candida albicans isolate 17 grown in RPMI 1640 medium incubated for 24 hrs by microdilution method; type: functional; conditions: isolate 17, 24 h
In short: (§4)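 C. albicans standard strain SC5314 and clinical isolates g5 and 17# tested by broth microdilution in YNB or RPMI 1640 medium. Plates incubated at 35 °C for up to 72 h, with visual readings taken at 24 h. MIC taken as the lowest concentration preventing visible growth.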

[7] = system: Brassica rapa subsp. oleifera; assay: Herbicidal activity against Brassica campestris L assessed as inhibition of rape root growth at 100 mg/l root growth incubated for 48 hrs relative to control; type: functional; in short: as §3
Phytophthora capsici = assay: Antifungal activity against Phytophthora capsici assessed as reduction in growth at 50 mg/l by mycelium growth rate method relative to control; type: functional; in short: as §2
Ceratobasidium cereale [8] = assay: Antifungal activity against Rhizoctonia cerealis assessed as reduction in growth at 50 mg/l by mycelium growth rate method relative to control; type: functional; in short: as §2
Tobacco mosaic virus [9] = assay: Antiviral activity against Tobacco mosaic virus inoculated in Nicotiana tabacum leaves assessed as passivation by measuring local lesion numbers at 500 mg/l pre-incubated with virus for 30 mins followed by inoculation and measured up to 4 days; type: functional
In short: (§5)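 Passivation assay: TMV mixed with an equal volume of compound solution for 30 min, then rubbed onto the left half of N. tabacum L. leaves. The right half received virus mixed with solvent as control. Local lesions counted 3–4 days after inoculation. Compounds tested at 500 or 100 mg/L.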

Candida albicans [10] = assay: Antifungal activity against Candida albicans isolate g5 grown in RPMI 1640 medium incubated for 24 hrs by microdilution method; type: functional; conditions: isolate g5, 24 h; in short: as §4
Tobacco mosaic virus [11] = assay: Antiviral activity against Tobacco mosaic virus inoculated in Nicotiana tabacum leaves assessed as passivation by measuring local lesion numbers at 100 mg/l pre-incubated with virus for 30 mins followed by inoculation and measured up to 4 days; type: functional; in short: as §5
Candida albicans [12] = assay: Antifungal activity against Candida albicans SC5314 grown in RPMI 1640 medium incubated for 24 hrs by microdilution method; type: functional; conditions: SC5314, 24 h; in short: as §4
Ceratobasidium cereale [13] = assay: Antifungal activity against Rhizoctonia cerealis assessed as reduction in growth mycelium growth rate method relative to control; type: functional, organism-based
In short: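 EC50 against R. cerealis derived from mycelium growth-rate inhibition over a concentration series, using a probit fit: Probit = m(log10[I] − log10[EC50]) + 5.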

Fusarium fujikuroi = assay: Antifungal activity against Gibberella fujikuroi assessed as reduction in growth at 50 mg/l by mycelium growth rate method relative to control; type: functional; in short: as §2
Candida albicans [14] = assay: Antifungal activity against Candida albicans SC5314 grown in YNB medium incubated for 24 hrs by microdilution method; type: functional; conditions: SC5314, 24 h; in short: as §4
Mythimna separata = assay: Insecticidal activity against Mythimna separata assessed as larval mortality at 600 mg/l by leaf-dip method; type: functional
Arabidopsis thaliana [15] = assay: Inhibition of Arabidopsis thaliana AHAS catalytic subunit using pyruvate as substrate at 100 uM measured after 30 mins by colorimetric method relative to control; in short: as §1
[16] = system: Severe acute respiratory syndrome-related coronavirus; assay: Inhibition of SARS coronavirus M protease using AVLQSGFRKK as substrate at 20 uM by FRET assay relative to control
In short: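 Purified SARS-CoV Mpro assayed by FRET. Protein, compound and substrate were preheated at 37 °C and oscillated. Fluorescence (ex 320/em 405 nm) was read every 5 s for 200 reads.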

Candida albicans [17] = assay: Antifungal activity against Candida albicans isolate g5 grown in YNB medium incubated for 24 hrs by microdilution method; type: functional; conditions: isolate g5, 24 h; in short: as §4
Candida albicans [18] = assay: Antifungal activity against Candida albicans isolate 17 grown in YNB medium incubated for 24 hrs by microdilution method; type: functional; conditions: isolate 17, 24 h; in short: as §4

Row | Structure (SMILES) | inhibition (Arabidopsis thaliana [1]) [%] | inhibition at 50 µg/mL (Sclerotinia sclerotiorum) [%] | inhibition (Candida albicans [2]) [%] | inhibition at 50 µg/mL [3] [%] | inhibition (INH) [4] [%] | inhibition at 50 µg/mL (Colletotrichum) [%] | inhibition (Candida albicans [5]) [%] | MIC (Candida albicans [6]) [µg/mL] | inhibition (INH) [7] [%] | inhibition at 50 µg/mL (Phytophthora capsici) [%] | inhibition at 50 µg/mL (Ceratobasidium cereale [8]) [%] | inhibition at 500 µg/mL (Tobacco mosaic virus [9]) [%] | MIC (Candida albicans [10]) [µg/mL] | MIC (Candida albicans [12]) [µg/mL] | EC50 (Ceratobasidium cereale [13]) [µg/mL] | inhibition at 50 µg/mL (Fusarium fujikuroi) [%] | MIC (Candida albicans [14]) [µg/mL] | inhibition (Arabidopsis thaliana [15]) [%] | inhibition [16] [%] | MIC (Candida albicans [17]) [µg/mL] | also measured
1 | COc1nc(OC)nc(Sc2ccc(C#N)cc2Br)n1 | 53.1 | 13.9 | 68.6 | 56.3 | 0 | 19 | 32.1 | > 100 | 25 | 8.3 | 94 | 0 | > 100 | > 100 | 12.4 (≈ 35.1 µM) | 51.5 | > 100 | 98.3 | 39.3 | > 100 | inhibition (Tobacco mosaic virus [11]): inactive; mortality at 600 µg/mL (Mythimna separata): 30%; MIC (Candida albicans [18]): > 100 µg/mL
2 | N#Cc1c(Cl)c(Cl)c(Cl)c(C#N)c1Cl [CHLOROTHALONIL] |  | 87.6 |  | 92.5 |  | 78.6 |  |  |  | 80.8 | 96.8 |  |  |  | 5.3 (≈ 19.9 µM) | 75.4 |  |  |  |  | 
3 | COc1cc(OC)nc(Sc2ccc(Cl)cc2C(=O)O)n1 | 34 | 63.9 | 96.6 | 40.6 | 0 | 52.4 | 80.6 | > 100 | 54.5 | 41.7 | 89.3 | 0 | > 100 | > 100 | 14.1 (≈ 43.2 µM) | 48.5 | > 100 | 100 | 4.6 | > 100 | inhibition (Tobacco mosaic virus [11]): inactive; mortality at 600 µg/mL (Mythimna separata): 5%; MIC (Candida albicans [18]): > 100 µg/mL
4 | COc1cc(OC)nc(Sc2ccc(C(=O)O)cc2F)n1 | 40 | 83.3 | 91.7 | 50 | 48 | 40.5 | 81.7 | > 100 | 82.2 | 58.3 | 91.7 | 46.5 | > 100 | > 100 | 11.8 (≈ 38 µM) | 48.5 | > 100 | 100 | 26.8 | > 100 | inhibition at 100 µg/mL (Tobacco mosaic virus [11]): 6.8%; mortality at 600 µg/mL (Mythimna separata): 30%; MIC (Candida albicans [18]): > 100 µg/mL
5 | COc1nc(OC)nc(Oc2cccc(I)c2)n1 | 8.9 | 66.7 | 29.4 | 59.4 | 80.2 | 23.8 | 0 | > 100 | 88.1 | 33.3 | 90.5 | 17.1 | > 100 | > 100 | 10.9 (≈ 30.4 µM) | 6.1 | > 100 | 84.7 | 0 | > 100 | inhibition (Tobacco mosaic virus [11]): inactive; MIC (Candida albicans [18]): > 100 µg/mL
6 | COc1cc(OC)nc(Sc2ccc(C(=O)O)cc2Br)n1 | 48.9 | 50 | 94.6 | 51.6 | 0 | 45.2 | 70.7 | > 100 | 26.4 | 42.7 | 96.4 | 0 | > 100 | > 100 | 11.4 (≈ 30.7 µM) | 39.4 | 25 (≈ 67.3 µM) | 100 | 0 | 25 (≈ 67.3 µM) | inhibition (Tobacco mosaic virus [11]): inactive; mortality at 600 µg/mL (Mythimna separata): 50%; MIC (Candida albicans [18]): 12.5 µg/mL (≈ 33.7 µM)
7 | COc1nc(OC)nc(Sc2ccc(Br)cc2C(=O)O)n1 | 12 | 66.7 | 96.7 | 59.4 | 5.2 | 23.8 | 59.3 | > 100 | 55.1 | 33.3 | 58.3 | 0 | > 100 | > 100 |  | 6.1 | > 100 | 19 | 48.8 | > 100 | inhibition (Tobacco mosaic virus [11]): inactive; mortality at 600 µg/mL (Mythimna separata): 45%; MIC (Candida albicans [18]): > 100 µg/mL
